The test system of series [1] is Leishmania donovani. Briefly: Antipromastigote activity against Leishmania donovani MHOM/IN/80/Dd8 promastigotes assessed as luciferase activity of viable cells at 20 uM after 72 hrs by luminometry. It counts as functional. The conditions noted are these: MHOM/IN/80/Dd8, 72 h. An outline of the steps:
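Late-log luciferase-transfected promastigotes were seeded at 5 × 10⁵ per well in medium 199 with parallel DMSO dilutions as controls. After incubation, a suspension aliquot was mixed 1:1 with Steady Glo reagent and luminescence read as RLU. Percentage inhibition = (N − n) × 100/N, where N is mean control RLU and n is mean treated RLU.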

The test system of series [2] is Leishmania donovani. Briefly: Antiamastigote activity against Leishmania donovani MHOM/IN/80/Dd8 amastigotes infected in mouse macrophage after 72 hrs by luciferase reporter gene assay. It is filed as functional, organism-based. The conditions noted are these: MHOM/IN/80/Dd8, 72 h. An outline of the steps: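 Mouse J-774A.1 macrophages were seeded at 4 × 10⁴ cells/well in RPMI-1640 with 10% foetal calf serum, 37 °C, CO₂, for 24 h. They were then infected with stationary-phase luciferase-expressing promastigotes at 4 × 10⁵/well. Compounds were added in dilutions starting from 40 and incubated 72 h at 37 °C. Medium was replaced by PBS plus Steady Glo, luminescence read as RLU, and IC50 fitted by four-parameter Hill regression.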
On the technique in general: Reporter assays use an easily measured gene product as a stand-in for the process of interest.

Series [3] can be described thus: Cytotoxicity against mouse J774A1 cells assessed as cell viability after 72 hrs by MTT assay. It is filed as cell-based, J774.A1. (Tetrazolium assays rely on reduction of a dye to a coloured formazan, in cell work by metabolically active cells.)
The nature of series [4]: Selectivity index, ratio of CC50 for mouse J774A.1 cells to IC50 for Leishmania donovani MHOM/IN/80/Dd8 amastigotes. It is filed as functional.
In series [5] the test system is Leishmania donovani. The series is described as follows: Antiamastigote activity against Leishmania donovani MHOM/IN/80/Dd8 amastigotes infected in mouse macrophage at 40 uM after 72 hrs by luciferase reporter gene assay. It is filed as functional, organism-based.

The source made the active and inactive calls. The rule behind the calls is not given here.

By inhibition is commonly meant the drop in the measured response relative to a control, in per cent. One may read the IC50 as the concentration needed to halve the response being measured. Low values mean greater potency, high ones weaker potency. What is called CC50 is the concentration at which the toxic effect on the cells reaches its halfway point. Turning to `Clc1cccc(COC(CCn2ccnc2)c2cccs2)c1` (centres undefined), the inhibition at 20 µM with Leishmania donovani [1] came out at 100%. Further, it took 5.14 µM to reach half-maximal inhibition with Leishmania donovani [2] (IC50). The CC50 at 72 h in series [3] was determined as 46 µM. For the same compound, the “Selectivity Index” value in series [4] is 8.93.
`Clc1cccc(COC(CCn2cncn2)c2ccco2)c1` (centres undefined): the inhibition at 20 µM in the series on Leishmania donovani [1] was found to be 97.5%. This compound registered a concentration for half-maximal inhibition (IC50) with Leishmania donovani [2] of 7.36 µM. Also, in series [3], the CC50 at 72 h was 18.6 µM. The “Selectivity Index” value in series [4] is on record as 3.17.
Consider `Clc1ccc(COC(CCn2cncn2)c2cccs2)c(Cl)c1` (centres undefined), for which, in the series with Leishmania donovani [1], the inhibition at 20 µM was 97.1%. Besides, the inhibition result in the series with Leishmania donovani [5] is “inactive”.
For `Clc1cccc(COC(CCn2ccnc2)c2ccco2)c1` (centres undefined), in the series with Leishmania donovani [1], the inhibition at 20 µM turned out to be 100%. This compound yielded an IC50 in the series with Leishmania donovani [2] of 3.04 µM. Further, in series [3], the CC50 at 72 h was 60.2 µM. Moreover, the “Selectivity Index” value in series [4] was 19.8.
The corresponding values for `Fc1ccc(F)c(COC(CCn2ccnc2)c2ccco2)c1` (centres undefined) are 99%, 5.35 µM, 30.9 µM and 5.77.
For `Fc1ccc(F)c(COC(CCn2ccnc2)c2cccs2)c1` (centres undefined), in the series on Leishmania donovani [1], the inhibition at 20 µM came to 86.8%. In the series with Leishmania donovani [2], this compound registered an IC50 of 7.35 µM. In series [3], the CC50 at 72 h was 15.1 µM. Besides, the “Selectivity Index” value in series [4] is reported as 2.05.
In the case of `Clc1ccc(Cl)c(COC(CCn2ccnc2)c2ccco2)c1` (centres undefined), the inhibition at 20 µM in the series with Leishmania donovani [1] turned out to be 96%. For the same compound, the IC50 in the series on Leishmania donovani [2] turned out to be 4.03 µM. The half-maximal cytotoxic concentration (CC50) at 72 h in series [3] worked out at 37.6 µM. Further, the “Selectivity Index” value in series [4] amounted to 7.15.
Consider `Fc1ccc(F)c(COC(CCn2cncn2)c2cccs2)c1` (centres undefined), for which the inhibition at 20 µM in the series with Leishmania donovani [1] stood at 94.8%. Besides, the inhibition entry in the series with Leishmania donovani [5] is “inactive”.
Turning to `Clc1cccc(COC(CCn2cncn2)c2cccs2)c1` (centres undefined), the inhibition at 20 µM in the series with Leishmania donovani [1] was 80.6%. Inhibition in the series with Leishmania donovani [2] was half-maximal at 8.04 µM (IC50). Moreover, the CC50 at 72 h in series [3] is 15.6 µM. For the same compound, the “Selectivity Index” value in series [4] worked out at 1.93.
The corresponding values for `Clc1ccc(COC(Cn2ccnc2)c2ccc(Cl)cc2Cl)c(Cl)c1` (centres undefined) [MICONAZOLE] are 100%, 6 µM, 9.93 µM and 1.66.
The corresponding values for `Clc1ccc(COC(CCn2ccnc2)c2ccco2)c(Cl)c1` (centres undefined) are 91.8%, 5.15 µM, 56.2 µM and 10.9.
The corresponding values for `Clc1ccc(COC(CCn2ccnc2)c2cccs2)c(Cl)c1` (centres undefined) are 87.8%, 5.26 µM, 29.7 µM and 5.65.
For the compound `Clc1ccc(COC(CCn2cncn2)c2ccco2)c(Cl)c1` (centres undefined), the inhibition at 20 µM with Leishmania donovani [1] came out at 97.8%. In addition, the inhibition result in the series with Leishmania donovani [5] is “inactive”.
The corresponding values for `Fc1ccc(F)c(COC(CCn2cncn2)c2ccco2)c1` (centres undefined) are 98.5% and “inactive”.
On to `Clc1ccc(Cl)c(COC(CCn2ccnc2)c2cccs2)c1` (centres undefined), for which the inhibition at 20 µM in the series on Leishmania donovani [1] is 85.9%. In the series on Leishmania donovani [2], this compound returned an IC50 of 6.75 µM. Also, the CC50 at 72 h in series [3] came out at 18 µM. Moreover, the “Selectivity Index” value in series [4] was 2.66.
Turning to `Clc1ccc(Cl)c(COC(CCn2cncn2)c2ccco2)c1` (centres undefined), the inhibition at 20 µM with Leishmania donovani [1] came to 94.5%. Also, 9.39 µM corresponded to half-maximal inhibition in the series on Leishmania donovani [2] (IC50). Further, the CC50 at 72 h in series [3] is 28.9 µM. Further, in series [4], the “Selectivity Index” value is 3.08.
For the compound `Fc1ccc(COC(CCn2cncn2)c2cccs2)c(F)c1` (centres undefined), in the series on Leishmania donovani [1], the inhibition at 20 µM amounted to 92%. Also, the inhibition entry in the series on Leishmania donovani [5] is “inactive”.
Turning to `Clc1ccc(Cl)c(COC(CCn2cncn2)c2cccs2)c1` (centres undefined), in the series on Leishmania donovani [1], the inhibition at 20 µM turned out to be 97.3%. The inhibition result with Leishmania donovani [5] is “inactive”.
`Fc1ccc(COC(CCn2cncn2)c2ccco2)c(F)c1` (centres undefined): the inhibition at 20 µM with Leishmania donovani [1] stood at 90.5%. Also, the inhibition entry with Leishmania donovani [5] is “inactive”.
Consider `Fc1ccc(COC(CCn2ccnc2)c2cccs2)c(F)c1` (centres undefined), for which, in the series on Leishmania donovani [1], the inhibition at 20 µM turned out to be 90.6%. For the same compound, half-maximal inhibition with Leishmania donovani [2] (IC50) was put at 7.81 µM. Also, the CC50 at 72 h in series [3] is 34.4 µM. Also, in series [4], the “Selectivity Index” value was found to be 4.4.
The corresponding values for `CCCCCCCCCCCCCCCCOP(=O)([O-])OCC[N+](C)(C)C` [MILTEFOSINE] are 99.9%, 13.4 µM, 3.23 µM and 0.24.
As for `Fc1ccc(COC(CCn2ccnc2)c2ccco2)c(F)c1` (centres undefined), the inhibition at 20 µM with Leishmania donovani [1] stood at 95.5%. In the series on Leishmania donovani [2], this compound showed a concentration for half-maximal inhibition (IC50) of 4.2 µM. For the same compound, the CC50 at 72 h in series [3] stood at 28.8 µM. The “Selectivity Index” value in series [4] was found to be 6.86.

The record behind these values is ChEMBL document CHEMBL1772980, “Synthesis and evaluation of new furanyl and thiophenyl azoles as antileishmanial agents” (Eur J Med Chem, 2011).
